# Measurements: PubChem BioAssay
# Active and inactive are the calls of the source.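 The calls were made as follows, unless noted: active = visual image review flags a hit and inhibition of aggregation exceeds 20%; inconclusive = visual hit but inhibition at or below 20%; inactive = no hit on visual image review.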
# Legend:
# [1] = inhibitors of TNFa-induced NFkB p65 translocation, primary screen, imaging, HUVEC, MLSMR starter and 10KST1 sets (AID 438;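 active = inhibition above 20% together with a positive visual image hit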;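 also: compound added about 3h40 before a 20 min TNFalpha stimulation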;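 as to inhibition: signal is the nuclear over cytoplasmic p65 intensity ratio per well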); conditions: HUVEC TNFa-induced p65 nuclear translocation; cell count: measured here: nuclei count (cytotoxicity indicator), at 2.08 µM; inhibition: at 2 µM, stronger effect = higher value, 0% TNFa-plus-vehicle, 100% no-TNFa wells
# [2] = inhibitors of mutant huntingtin aggregation, primary screen, imaging, exon1htt(103Q)mCFP cells, high-content imaging (AID 483); conditions: exon1htt(103Q)mCFP cell line, aggregate imaging, at 2 µM; inhibition of aggregation: stronger effect = higher value; nuclei count: measured here: cell count, toxicity;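 also: compound exposure lasted 3 days before fixation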;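 as to nuclei count: percent of the per-plate median nuclei count of sample wells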
# [3] = inhibitors of E-selectin induction by TNFa, primary screen, imaging, HUVEC, immunofluorescence, MLSMR starter and 10KST1 sets (AID 487;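 active = visually confirmed hit in the image check and inhibition above 20%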;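 as to inhibition: signal is fraction of cell area covered by stained E-selectin grains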;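 as to nuclei count: 100% = median nuclei count of all wells on the same plate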); conditions: HUVEC TNFalpha-induced E-selectin immunofluorescence imaging, at 2 µM; inhibition: stronger effect = higher value; nuclei count: measured here: cell number, toxicity
# [4] = target: Voltage-gated potassium channel subunit beta-2 (Rattus norvegicus) (UniProt P62483); assay: KvBeta enzyme negative modulators, primary screen, biochemical, NADPH fluorescence (AID 622;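 active = fluorescence slope higher than the sample average by over 3 SD, cut at about -0.22 in these data, passing the limit was not always enough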;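 also: slope of raw intensity against log time taken from 70 to 1610 s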); conditions: recombinant KvBeta, 4-cyanobenzaldehyde reduction, at 10 µM, stronger effect = higher value
# Sequence of Voltage-gated potassium channel subunit beta-2 (Rattus norvegicus) (P62483 whole entry, looked up): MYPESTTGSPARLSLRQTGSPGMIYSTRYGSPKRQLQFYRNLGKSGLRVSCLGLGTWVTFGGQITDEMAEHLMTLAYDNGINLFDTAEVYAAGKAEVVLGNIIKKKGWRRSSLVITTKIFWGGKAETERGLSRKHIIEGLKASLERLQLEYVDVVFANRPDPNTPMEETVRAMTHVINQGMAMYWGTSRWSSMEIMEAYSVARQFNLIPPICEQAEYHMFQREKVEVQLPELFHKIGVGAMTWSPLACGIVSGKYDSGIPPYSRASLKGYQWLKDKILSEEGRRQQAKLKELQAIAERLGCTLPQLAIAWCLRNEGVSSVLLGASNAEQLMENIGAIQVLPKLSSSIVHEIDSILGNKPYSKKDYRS
# [5] = target: Voltage-gated potassium channel subunit beta-2 (Rattus norvegicus) (UniProt P62483); assay: KvBeta positive modulators, primary screen, biochemical, NADPH fluorescence (AID 623;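 active = NADPH fluorescence slope more negative than the mean of all samples by about 3 SD, 99.7% confidence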;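 also: fluorescence intensity change per second fitted from 20 to 320 s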); conditions: Recombinant KvBeta, NADPH fluorescence decrease slope, 10 min; at 10 µM; stronger effect = lower value
# [6] = target: Muscarinic acetylcholine receptor M4 (Homo sapiens) (UniProt P08173); assay: compounds altering M4/GIRK thallium flux, either direction, primary screen, M4 allosteric agonist project, cell-based, HEK293 M4/GIRK, BTC-AM (AID 625;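 active = fluorescence slope after compound addition differing from the mean of all tested samples at 99.7% confidence, mostly higher but some lower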;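 also: thallium influx through GIRK channels coupled to M4 in HEK293 cells with BTC-AM dye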); conditions: at 10 µM, actives lie on both sides
# Sequence of Muscarinic acetylcholine receptor M4 (Homo sapiens) (P08173 whole entry, looked up): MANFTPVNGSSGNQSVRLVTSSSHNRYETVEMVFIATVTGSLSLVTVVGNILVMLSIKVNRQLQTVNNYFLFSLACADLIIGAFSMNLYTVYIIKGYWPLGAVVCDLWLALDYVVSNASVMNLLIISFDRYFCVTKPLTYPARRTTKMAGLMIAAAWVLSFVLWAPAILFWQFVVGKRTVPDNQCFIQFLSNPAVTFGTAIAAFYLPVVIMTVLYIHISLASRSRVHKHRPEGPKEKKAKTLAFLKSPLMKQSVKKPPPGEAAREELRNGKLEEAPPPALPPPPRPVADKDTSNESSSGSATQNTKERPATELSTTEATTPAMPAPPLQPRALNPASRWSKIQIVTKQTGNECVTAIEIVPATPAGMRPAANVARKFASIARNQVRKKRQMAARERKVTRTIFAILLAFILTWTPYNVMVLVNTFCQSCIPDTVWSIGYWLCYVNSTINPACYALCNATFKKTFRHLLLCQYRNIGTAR
# Outline: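 Material: M4/GIRK1/GIRK2 stable HEK293 cell line. Medium: pH 7.3 thallium assay buffer. Dosing: single compound concentration, 10 µM final. Schedule: 1 h dye loading, 2 min kinetic read. Measured by: kinetic fluorescence with BTC-AM dye. Read-out: post-addition slope, 15–24 s, of baseline-normalized fluorescence. Benchmarks: carbachol and DMSO controls.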
# [7] = inhibitors of Sendai virus-induced IRF3 signaling, primary screen, TLR/RLR signaling modifier project, cell-based, Sendai virus stimulus, luciferase, 10K MLSCN set (AID 602276;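 active = inhibition at or above 50% at 10 µM; inactive = inhibition below 50%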;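 also: firefly luciferase from ISG56 promoter only with Renilla not read in this screen; 0% = Sendai virus plus DMSO and 100% = medium plus DMSO without virus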); conditions: HEK293 RL24 IRF3 luciferase reporter, at 10 µM, stronger effect = higher value
# [8] = inhibitors of poly I:C-induced TLR3 signaling, primary screen, cell-based, poly I:C stimulus, luciferase, 10K MLSCN set (AID 602277;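 active = inhibition of the reporter signal at or above 50%; inactive = inhibition below 50%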); conditions: HEK293-TLR3 RL24 IRF3 luciferase reporter, at 10 µM, stronger effect = higher value
Structure (SMILES),cell count [1],inhibition [1],inhibition of aggregation [2],nuclei count [2],inhibition [3],nuclei count [3],fluorescence slope [4],NADPH fluorescence slope [5],fluorescence slope [6],inhibition [7],inhibition [8]
Cc1cc(NC(=O)c2ccccc2Oc2ccccc2)no1,708,-0.2% (inactive),23.9% (inactive),102%,23.9% (inactive),101%,-0.532 (inactive),-6.9e-05 (inactive),0.00465 (inactive),12.4% (inactive),9.02% (inactive)
CC(=O)OC(C(=O)NCc1ccco1)c1cccnc1 (configuration not stated),609,-36.2% (inactive),-14.7% (inactive),105%,-9.7% (inactive),135%,-0.553 (inactive),-7.1e-05 (inactive),0.00644 (inactive),13% (inactive),15.9% (inactive)
COc1cccc(NC(=O)CN2CCN(c3ccccc3F)CC2)c1,275,-7.3% (inactive),19.4% (inactive),90.1%,11.9% (inactive),86.8%,-0.526 (inactive),0.000174 (inactive),0.00586 (inactive),17.2% (inactive),10.2% (inactive)
Cn1c(=O)c2c(nc(SCC(=O)NCc3ccc4c(c3)OCO4)n2Cc2ccccc2)n(C)c1=O,641,-14.8% (inactive),10.5% (inactive),104%,-33% (inactive),115%,-0.473 (inactive),-3.8e-05 (inactive),0.0042 (inactive),12.6% (inactive),11.8% (inactive)
COCCNC(=O)C(C)OC(=O)c1nsc(Cl)c1Cl (configuration not stated),551,-8.3% (inactive),0.5% (inactive),101%,-45.1% (inactive),115%,-0.317 (inactive),1e-05 (inactive),0.00545 (inactive),-6.04% (inactive),-22% (inactive)
CC1CCc2nc(NC(=O)CN3CCN(Cc4ccc5c(c4)OCO5)CC3)sc2C1 (configuration not stated),641,-9.3% (inactive),2% (inactive),100%,-24.4% (inactive),97.3%,-0.544 (inactive),-6.2e-05 (inactive),0.00492 (inactive),11.9% (inactive),10.6% (inactive)
CCOC(=O)CSc1nc2cc(C(=O)NCc3ccco3)ccc2c(=O)n1-c1ccc(F)cc1,329,7.7% (inactive),-7.1% (inactive),104%,7.7% (inactive),92.9%,-0.481 (inactive),0.000117 (inactive),0.00969 (inactive),-7.4% (inactive),-0.0676% (inactive)
CCN(CC)CC(=O)Nc1ccc(-c2nc3cc(NC(=O)CN(CC)CC)ccc3o2)cc1,621,4.9% (inactive),-13.9% (inactive),102%,41.6% (inactive),100%,-0.0978 (inactive),-3.8e-06 (inactive),0.00522 (inactive),-12.5% (inactive),92.9% (active)
CSc1nnc2n(CCc3ccccc3)c(=O)c3c4c(sc3n12)CCCC4,295,-21.3% (inactive),-2.1% (inactive),106%,-22% (inactive),112%,-0.476 (inactive),-2.9e-05 (inactive),0.00521 (inactive),7.14% (inactive),-1.7% (inactive)
CC(NC(=O)CSc1n[nH]c(=O)n1C1CC1)C12CC3CC(CC(C3)C1)C2 (configuration not stated),563,-23% (inactive),-6.1% (inactive),101%,-5.1% (inactive),110%,-0.378 (inactive),8.6e-05 (inactive),0.00652 (inactive),7.91% (inactive),23.3% (inactive)
O=C(CNS(=O)(=O)c1ccc(Br)s1)N1CCN(c2ncccn2)CC1,352,2.7% (inactive),13.7% (inactive),101%,-48.3% (inactive),86.3%,-0.532 (inactive),-0.000106 (inactive),0.00447 (inactive),-5.84% (inactive),-10.7% (inactive)
CCOC(=O)CCC(=O)c1c(C)oc2ccc(OC)cc12,447,-6.3% (inactive),4.8% (inactive),98.5%,46.7% (inactive),118%,-0.583 (inactive),4e-05 (inactive),0.00919 (inactive),-14.6% (inactive),-30.6% (inactive)
O=C1NC(=O)C2(CCC(C(=O)O)C2)N1 (configuration not stated),557,-17.5% (inactive),-0.1% (inactive),100%,-72.3% (inactive),119%,-0.408 (inactive),3.7e-05 (inactive),0.00541 (inactive),13.2% (inactive),17.5% (inactive)
CSc1cccc(NC(=O)C2CCN(S(C)(=O)=O)CC2)c1,248,3.5% (inactive),16.4% (inactive),80.7%,-296% (inactive),120%,-0.438 (inactive),3.2e-05 (inactive),0.00544 (inactive),13.5% (inactive),13.6% (inactive)
O=C(c1ccco1)N1CCN(C(=O)c2ccc(Cn3cc(Br)cn3)o2)CC1,371,2.6% (inactive),9.6% (inactive),102%,-21.6% (inactive),105%,-0.456 (inactive),-4.2e-05 (inactive),0.00591 (inactive),13.3% (inactive),12.9% (inactive)
CCCOc1nc(N)c(C#N)c(-c2ccccc2F)c1C#N,359,1.2% (inactive),10.7% (inactive),98.5%,-22.8% (inactive),99.6%,-0.547 (inactive),2.2e-05 (inactive),0.00463 (inactive),9.25% (inactive),14% (inactive)
O=C(Nc1ccncc1)c1cncc(Br)c1,718,-3% (inactive),-6.3% (inactive),98%,-153% (inactive),114%,-0.243 (inactive),-9.4e-06 (inactive),0.00626 (inactive),1.8% (inactive),0.632% (inactive)
O=C(COC(=O)c1cc(S(=O)(=O)N2CCOCC2)ccc1O)NCC1CCCO1 (configuration not stated),426,9.7% (inactive),-4.1% (inactive),88.7%,-39.1% (inactive),113%,-0.345 (inactive),5.4e-05 (inactive),0.00615 (inactive),15.4% (inactive),24.6% (inactive)
CCCCN(CCCNC(=O)C1CCN(S(=O)(=O)CC)CC1)c1ccccc1,547,7.2% (inactive),-2.7% (inactive),130%,-81.6% (inactive),165%,-0.441 (inactive),2.9e-05 (inactive),0.00466 (inactive),8.2% (inactive),25.8% (inactive)
CCOc1cc(S(=O)(=O)NCc2ccccn2)c(C)cc1C,412,-15.9% (inactive),-0.5% (inactive),112%,-20% (inactive),68.1%,-0.44 (inactive),-3.9e-05 (inactive),0.0075 (inactive),8.05% (inactive),20.9% (inactive)
Fc1c(F)c(F)c(CSc2nc3ccccc3[nH]2)c(F)c1F,423,0% (inactive),28.9% (inactive),82.8%,-40.6% (inactive),86.2%,-0.562 (inactive),-3.7e-05 (inactive),0.0075 (inactive),-6.35% (inactive),-46.6% (inactive)
CCOc1ccccc1NC(=O)CSc1c(C)n[nH]c1C,333,-2% (inactive),-21.4% (inactive),120%,-17.1% (inactive),113%,-0.548 (inactive),-1.7e-05 (inactive),0.00526 (inactive),1.91% (inactive),15.3% (inactive)
CCOC(=O)N1CCN(C(=O)CN(C)S(=O)(=O)c2ccc(OC)c(OC)c2)CC1,464,5.8% (inactive),-12.7% (inactive),118%,17.8% (inactive),102%,-0.614 (inactive),-3.8e-05 (inactive),0.00404 (inactive),16.2% (inactive),20.5% (inactive)
O=C(Nc1cccc(F)c1)N1CC=C(n2c(=O)[nH]c3ccccc32)CC1,312,5.7% (inactive),4.5% (inactive),107%,-37.9% (inactive),83.5%,-0.453 (inactive),-0.000227 (inactive),0.00517 (inactive),15% (inactive),15.5% (inactive)
O=C(CS(=O)(=O)Cc1ccccc1)Nc1nc2ccccc2s1,425,-4% (inactive),8.1% (inactive),82.8%,13.1% (inactive),97%,-0.487 (inactive),-3.1e-05 (inactive),0.00544 (inactive),10.2% (inactive),23.6% (inactive)
O=C(Cn1cnc2c(oc3ccccc32)c1=O)N1CCN(c2ccccc2)CC1,648,10.8% (inactive),34.2% (inactive),95%,-78% (inactive),84.4%,-0.493 (inactive),1.3e-05 (inactive),0.00654 (inactive),10.1% (inactive),17.4% (inactive)
CCOCCn1cnc2sc(C(=O)NCC(=O)OCC)c(C)c2c1=O,425,7.9% (inactive),-1.3% (inactive),107%,-256% (inactive),165%,-0.55 (inactive),-2.6e-05 (inactive),0.00587 (inactive),-2.53% (inactive),-16% (inactive)
